# Experimental data: publication PMC8227600 (ACS Central Science, 2021)
# pEC50, pIC50, pKd: −log10 of the molar value. Structures can show the parent of a compound that is named as a salt.
# Tests used:
# HT22 cells [1] = experiment: Erastin-induced ferroptosis in HT22 cells; type: cell-based, mouse
# How it was run: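 HT22 cells were cotreated with Erastin and test compound, and cell viability was measured. A value was reported as not determined where viability was below 50% at 1.0 μM compound with Erastin.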
# HT-1080 cells [2] = experiment: Ferroptosis induced by Erastin, RSL3, ML210 or GPX4 knockdown in HT-1080 cells; type: cell-based, human
# How it was run: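 HT-1080 cells were transfected for 12 h with scrambled siRNA (si-NC) or GPX4-targeting siRNA. Cells were then treated for 36 h with or without 0.5 μM test compound, 0.5 μM Fer-1 or 20 μM DFO. Viability was read by CCK-8. Values are mean ± SEM of three independent experiments.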
# NCOA4^383–522 [3] = target: T1, NCOA4^383–522 (Homo sapiens, UniProt Q13772); experiment: Pull-down of recombinant NCOA4^383–522; type: binding; conditions: protein preincubated with 9a 1 h
# T1 sequence (Q13772 383-522): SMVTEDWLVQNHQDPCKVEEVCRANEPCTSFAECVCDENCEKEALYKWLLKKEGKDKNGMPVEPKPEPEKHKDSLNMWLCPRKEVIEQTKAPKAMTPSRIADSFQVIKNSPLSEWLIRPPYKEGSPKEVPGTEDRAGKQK
# How it was run: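 Recombinant NCOA4 383–522 or FTH1 protein was pretreated with test compound or DMSO for 1 h. It was then incubated for 1 h with increasing concentrations of a biotinylated probe precoupled to streptavidin magnetic beads. Bead-bound protein was detected by silver staining and Western blotting.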
# PTGS2 mRNA = PTGS2 mRNA expression; type: cell-based, mouse; conditions: 12 h
# NCOA4–FTH1 interaction = target: T2, NCOA4–FTH1 interaction (Homo sapiens, UniProt Q13772); experiment: Coimmunoprecipitation of NCOA4 and FTH1 in cells; type: cell-based
# T2 sequence (Q13772 1-614): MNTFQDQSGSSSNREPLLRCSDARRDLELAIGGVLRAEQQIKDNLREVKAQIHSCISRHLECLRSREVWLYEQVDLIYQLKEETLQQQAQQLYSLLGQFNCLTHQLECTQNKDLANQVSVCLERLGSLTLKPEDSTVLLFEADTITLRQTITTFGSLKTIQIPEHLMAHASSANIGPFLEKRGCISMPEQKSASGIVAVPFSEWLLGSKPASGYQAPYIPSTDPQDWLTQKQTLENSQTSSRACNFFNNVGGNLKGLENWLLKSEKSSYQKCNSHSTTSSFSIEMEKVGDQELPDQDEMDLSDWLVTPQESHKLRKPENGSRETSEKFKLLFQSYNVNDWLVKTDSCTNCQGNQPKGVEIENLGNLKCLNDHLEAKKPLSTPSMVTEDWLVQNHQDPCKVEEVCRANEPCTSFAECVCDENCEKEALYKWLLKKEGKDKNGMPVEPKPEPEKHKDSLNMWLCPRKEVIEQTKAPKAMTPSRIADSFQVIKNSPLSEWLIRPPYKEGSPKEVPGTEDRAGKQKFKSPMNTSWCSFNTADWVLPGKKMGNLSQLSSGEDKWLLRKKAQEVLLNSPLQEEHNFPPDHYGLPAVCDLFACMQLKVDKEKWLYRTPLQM
# ferritin = experiment: Ferritin protein level; type: cell-based, mouse; conditions: 6 h
# HT22 cells [4] = experiment: Ferroptosis induced by cysteine depletion, BSO or ML210 in HT22 cells; type: cell-based, mouse; conditions: for cell death from cysteine depletion: cystine-free media 24 h, 0.5 μM 9a, 0.5 μM Fer-1 or 20 μM DFO
# [5] = target: T3, NCOA4^383–522–FTH1 interaction (Homo sapiens, UniProt Q13772); experiment: ELISA for NCOA4^383–522–FTH1 protein-protein interaction; type: binding
# T3 sequence (Q13772 383-522): T1 sequence (Q13772 383-522)
# How it was run: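 Test compound at the indicated concentrations was preincubated with recombinant NCOA4 383–522. Binding of NCOA4 383–522 to FTH1 was then monitored by ELISA to build a dose–response curve. Values are mean ± SEM of three independent experiments.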
# NCOA4 = target: T4, NCOA4 (Homo sapiens, UniProt Q13772); experiment: Biotin–streptavidin pull-down from HEK-293T lysates; type: binding; conditions: lysate preincubated with 9a (20 μM) 6 h at 4 °C
# T4 sequence (Q13772 1-614): T2 sequence (Q13772 1-614)
# How it was run: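 HEK-293T lysates expressing FTH1-Myc-His and NCOA4-Flag were pretreated with test compound or DMSO for 6 h at 4 °C. They were then incubated overnight at 4 °C with increasing concentrations of a biotinylated probe precoupled to streptavidin magnetic beads. Precipitates were pulled down with the beads and immunoblotted with anti-tag antibodies. Biotin-PEG3-N3 served as the negative-control probe.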
# HT22 cells [6] = experiment: LC3-II level; type: cell-based, mouse; conditions: 6 h, Western blotting
# HT22 cells [7] = experiment: Lipid ROS; type: cell-based, mouse; conditions: 3 h; for lipid ROS, oxidized BODIPY-C11 fluorescence intensity: 1 μM RSL3, 0.5 μM compound
# How it was run: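 HT22 cells were exposed to 1 μM RSL3 with or without 0.5 μM test compound or 0.5 μM Fer-1 for 3 h. Lipid ROS was detected with BODIPY-C11 (oxidized form, green) by confocal microscopy (Hoechst 33342 nuclei) and by flow cytometry. Cytosolic ROS was measured by flow cytometry with carboxy-H2DCFDA.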
# HT-1080 cells [8] = experiment: Lipid ROS in HT-1080 cells after GPX4 knockdown; type: cell-based, human; conditions: 0.5 μM 9a, 36 h
# HT22 cells [9] = experiment: Intracellular Fe^2+; type: cell-based, mouse; conditions: 6 h; for fluorescence intensity of FerroOrange (free Fe^2+): 0.5 μM 9a or 50 μM DFO
# How it was run: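 Live HT22 cells were given 0.5 μM test compound or 50 μM DFO for 6 h, then imaged by confocal microscopy with the Fe2+ probe FerroOrange; nuclei were stained with Hoechst 33342. Lysosomal Fe2+ was scored as FerroOrange signal colocalised with LysoTracker Green per cell, about 100 cells per condition. Three independent experiments, mean ± SEM.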
# HT22 cells [10] = experiment: Intracellular GSH level and GPX4 expression in HT22 cells; type: cell-based, mouse; conditions: 12 h
# [11] = test system: MCAO model of ischemic stroke; type: in vivo, rat; conditions: for infarct volume (TTC staining): rat, in vivo
# HT22 cells [12] = experiment: Non-ferroptotic cell death; type: cell-based, mouse
# NCOA4^383–522 [13] = target: T1, NCOA4^383–522; experiment: Surface plasmon resonance binding to NCOA4^383–522
# HT22 cells [14] = experiment: RSL3-induced ferroptosis in HT22 cells; type: cell-based; conditions: Mus musculus, HT-22, 24 h, read-out: EC50, inhibition of RSL3-induced death
smiles,measurement,setting,value
CN1CCN(c2ccc3nc(-c4cccc(N5CCc6ccccc6C5)c4)[nH]c3c2)CC1 [4a],pEC50,"HT22 cells [1]; Mus musculus, HT-22, 24 h",6.30
CC1CCN(c2ccc3nc(-c4cccc(N5CCc6ccccc6C5)c4)[nH]c3c2)CC1 [4b],pEC50,"HT22 cells [1]; Mus musculus, HT-22, 24 h",6.19
c1cc(-c2nc3ccc(N4CCCCC4)cc3[nH]2)cc(N2CCc3ccccc3C2)c1 [4c],pEC50,"HT22 cells [1]; Mus musculus, HT-22, 24 h",5.92
CN1CCN(c2ccc3nc(-c4cccc(N5CCc6cc(F)ccc6C5)c4)[nH]c3c2)CC1 [9a],"ferroptosis induced by Erastin, RSL3, or ML210","HT-1080 cells [2]; inducers 1 μM, 24 h",inhibited ferroptosis
same,ferroptosis induced by knockdown of GPX4,"HT-1080 cells [2]; si-GPX4 12 h, then 0.5 μM 9a 36 h",significantly suppressed ferroptosis
same,competition of Biotin-14d binding to NCOA4^383–522,NCOA4^383–522 [3],blocked
same,RSL3-induced PTGS2 mRNA expression,PTGS2 mRNA,dose-dependently inhibited the upregulation of PTGS2 expression
same,"NCOA4–FTH1 interaction, co-IP of FTH1-Myc-His and NCOA4-Flag","NCOA4–FTH1 interaction; HEK-293T cells, 16 h treatment",substantially impaired
same,"endogenous NCOA4–FTH1 interaction, co-IP","NCOA4–FTH1 interaction; HT-1080 cells, 6 h",inhibited the endogenous NCOA4 interaction with FTH1
same,mRNA expressions of FTH1 and FTL,"ferritin; 0.5 μM 9a, qPCR",did not change
same,protein level of ferritin,ferritin; Western blotting,increased in a dose-dependent manner
same,pEC50,"HT22 cells [1]; Mus musculus, HT-22, 24 h",6.54
same,BSO-induced ferroptosis,"HT22 cells [4]; 100 μM BSO, 12 h",dose-dependently prevented cell death
same,ML210-induced ferroptosis,"HT22 cells [4]; ML210 10 μM, 24 h",ferroptosis inhibitory behavior similar to those of Fer-1 and DFO
same,cell death from cysteine depletion,HT22 cells [4],significantly reduced the level of cell death
same,pIC50,[5],5.49
same,competition of Biotin-14d binding to NCOA4,NCOA4,competitively inhibited
same,LC3-II level,HT22 cells [6],no ability to induce an increase in the LC3-II level
same,"lipid ROS, oxidized BODIPY-C11 fluorescence intensity",HT22 cells [7],remarkably decreased
same,RSL3-induced cytosolic ROS accumulation,"HT22 cells [7]; carboxy-H2DCFDA, flow cytometry",suppressed by 9a in a dose-dependent manner
same,lipid ROS accumulation induced by knockdown of GPX4,HT-1080 cells [8],inhibited lipid ROS accumulation
same,fluorescence intensity of FerroOrange (free Fe^2+),HT22 cells [9],significantly decreased
same,Fe^2+ in lysosomes (FerroOrange colocalized with LysoTracker Green),HT22 cells [9]; 0.5 μM 9a,diminished
same,intracellular GSH level,HT22 cells [10],did not change
same,GPX4 expression,HT22 cells [10]; immunoblot,did not change
same,4-hydroxynonenal (4-HNE) level in the lesioned hemisphere,[11]; 10 mg/kg i.p.,reduced
same,PTGS2 gene expression in the lesioned hemisphere,[11]; 10 mg/kg i.p.,significantly decreased
same,malondialdehyde (MDA) level in the lesioned hemisphere,[11]; 10 mg/kg i.p.,reduced
same,neurological deficits (Longa test),"[11]; 10 mg/kg i.p., 24 h after MCAO and reperfusion",improved neurological deficits
same,percentage of injured neurons in the cortex (Nissl staining),"[11]; 10 mg/kg i.p., lesioned hemisphere",reduced the percentage of injured neurons in the cortex
same,infarct volume (TTC staining),[11],substantially reduced infarct volume
same,staurosporine (STS)-induced apoptosis,"HT22 cells [12]; 0.5 μM STS, 24 h",cannot inhibit
same,hydrogen peroxide (H2O2)-induced necrosis,"HT22 cells [12]; 2 mM H2O2, 12 h",cannot inhibit
same,TNF-α/SM-164/zVAD-fmk-induced necroptosis,HT22 cells [12]; 12 h,cannot inhibit
same,pKd,NCOA4^383–522 [13],5.13
Cc1ccc2c(c1)CN(c1cccc(-c3nc4ccc(N5CCN(C)CC5)cc4[nH]3)c1)CC2 [9e],pEC50,"HT22 cells [1]; Mus musculus, HT-22, 24 h",6.11
COc1cccc2c1CN(c1cccc(-c3nc4ccc(N5CCN(C)CC5)cc4[nH]3)c1)CC2 [9f],pEC50,"HT22 cells [1]; Mus musculus, HT-22, 24 h",6.48
CCOc1ccc2c(c1)CCN(c1cccc(-c3nc4ccc(N5CCN(C)CC5)cc4[nH]3)c1)C2 [14a],pEC50,"HT22 cells [1]; Mus musculus, HT-22, 24 h",6.29
CCCOc1ccc2c(c1)CCN(c1cccc(-c3nc4ccc(N5CCN(C)CC5)cc4[nH]3)c1)C2 [14b],pEC50,"HT22 cells [1]; Mus musculus, HT-22, 24 h",6.41
CC(C)Oc1ccc2c(c1)CCN(c1cccc(-c3nc4ccc(N5CCN(C)CC5)cc4[nH]3)c1)C2 [14c],pEC50,"HT22 cells [1]; Mus musculus, HT-22, 24 h",6.28
C#CCOc1ccc2c(c1)CCN(c1cccc(-c3nc4ccc(N5CCN(C)CC5)cc4[nH]3)c1)C2 [14d],pEC50,HT22 cells [14],6.16
same,pEC50,"HT22 cells [1]; Mus musculus, HT-22, 24 h",6.06
"CC(=O)N(O)CCCCCNC(=O)CCC(=O)N(O)CCCCCNC(=O)CCC(=O)N(O)CCCCCN [DFO, Deferoxamine mesylate, reference compound]",pEC50,"HT22 cells [1]; Mus musculus, HT-22, 24 h",5.24
same,cell death from cysteine depletion,HT22 cells [4],significantly reduced the level of cell death
same,fluorescence intensity of FerroOrange (free Fe^2+),HT22 cells [9],significantly decreased
"CCOC(=O)c1ccc(NC2CCCCC2)c(N)c1 [Fer-1, Ferrostatin-1, reference compound]",pEC50,"HT22 cells [1]; 1 μM Erastin, 24 h, CCK-8",7.09
same,cell death from cysteine depletion,HT22 cells [4],significantly reduced the level of cell death
same,"lipid ROS, oxidized BODIPY-C11 fluorescence intensity",HT22 cells [7],remarkably decreased
same,infarct volume (TTC staining),[11],substantially reduced infarct volume
